The results in this text go back to ChEMBL document CHEMBL1122046, “Quaternary heterocyclylamino beta-lactams: a generic alternative to the classical acylamino side chain” (1982).

In one assay the test system is Escherichia coli. The assay can be described thus: MIC against aerobic organism Escherichia coli strain 2891. The format is functional. Conditions: Escherichia coli; read-out: MIC. A digest of the protocol:
(§1)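 Agar-dilution MIC in µg/mL against aerobic bacterial strains on tryptocase soy agar, with inoculum applied as spots. Most series used 10^5 cfu per spot, and a later series used 10^4 cfu per spot. In some tables, footnoted strains were instead tested on Mueller-Hinton or nutrient agar. β-Lactamase-producing strains are flagged.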

Assay [1] deals with Enterobacter cloacae. The assay is described as follows: Minimum inhibitory concentration against aerobic organism Enterobacter cloacae strain 2646. The format is functional. To be noted: Enterobacter cloacae; read-out: MIC. A digest of the protocol: as §1
Assay [2] has as its system Klebsiella pneumoniae. The assay is described as follows: Minimum inhibitory concentration against aerobic organism Klebsiella pneumoniae strain 2882. The format is functional. To be noted: Klebsiella pneumoniae; read-out: MIC. A digest of the protocol:
as §1

Assay [3] is described as follows: Minimum inhibitory concentration against aerobic organism Salmonella schottmuelleri strain 2837. The format is functional. To be noted: Salmonella; read-out: MIC. A digest of the protocol:
as §1

Assay [4] deals with Streptococcus pyogenes. The assay can be described thus: Minimum inhibitory concentration against aerobic organism Streptococcus pyogenes strain 3124. Type of assay: functional. A digest of the protocol: as §1
Assay [5] concerns Staphylococcus aureus. The assay can be described thus: Minimum inhibitory concentration against aerobic organism Staphylococcus aureus strain 2868. The format is functional. To be noted: Staphylococcus aureus; read-out: MIC. A digest of the protocol:
as §1

In another assay the test system is Shigella. The assay is described as follows: (§2) Minimum inhibitory concentration against aerobic organism Shigella species strain 2880. The format is functional. To be noted: Shigella; read-out: MIC. A digest of the protocol: as §1
Assay [6] relates to Enterococcus faecalis. The assay is described as follows: Minimum inhibitory concentration against aerobic organism Streptococcus faecalis strain 2864.
The test system of assay [7] is Salmonella. The assay is described as follows: Inhibition zone diameter against aerobic organism Salmonella strain 826.
The next assay concerns Klebsiella. The assay can be described thus: Inhibition zone diameter against aerobic organism Klebsiella species strain 2921.
Assay [8] concerns Serratia marcescens. The assay can be described thus: Inhibition zone diameter against aerobic organism Serratia marcescenes strain 2855.
Assay [9] has as its system Staphylococcus aureus. The assay can be described thus: Inhibition zone diameter against aerobic organism Staphylococcus aureus strain 2314.
In assay [10] the test system is Pseudomonas aeruginosa. The assay is described as follows: Inhibition zone diameter against aerobic organism Pseudomonas aeruginosa strain 3350.
Assay [11] has as its system Streptococcus pyogenes. The assay can be described thus: Inhibition zone diameter against aerobic organism Streptococcus pyogenes strain 2874.
The test system of assay [12] is Morganella morganii. The assay is described as follows: Disk zone diameter (25 ug/disk) against aerobic organism Morganella morganii strain 2834.
The subject of assay [13] is Staphylococcus aureus. The assay can be described thus: Inhibition zone diameter against aerobic organism Staphylococcus aureus strain 2314. The source holds these as a separate data set.
For assay [14], the system named is Enterobacter cloacae. The assay can be described thus: Minimum inhibitory concentration against aerobic organism Enterobacter cloacae 2646. Type of assay: functional. A digest of the protocol:
as §1

The subject of assay [15] is Enterococcus faecalis. The assay is described as follows: Minimum inhibitory concentration against aerobic organisms Streptococcus faecalis strain 2864. The format is functional. A digest of the protocol:
as §1

The subject of a further assay is Shigella sp. Described as §2. Type of assay: functional. A digest of the protocol:
as §1

Assay [16] has as its system Klebsiella aerogenes. The assay is described as follows: Minimum inhibitory concentration against aerobic organism Enterobacter aerogenes strain 2828. Type of assay: functional. A digest of the protocol: as §1
The subject of assay [17] is Klebsiella pneumoniae. The assay is described as follows: Minimum inhibitory concentration against aerobic organism Klebsiella pneumoniae strain 4005. Type of assay: functional. A digest of the protocol:
as §1

The subject of assay [18] is Morganella morganii. The assay can be described thus: Minimum inhibitory concentration against aerobic organism Morganella morganii strain 2833. The format is functional. Conditions: Morganella morganii; read-out: MIC. A digest of the protocol: as §1
Assay [19] deals with Pseudomonas aeruginosa. The assay is described as follows: Minimum inhibitory concentration against aerobic organism Pseudomonas aeruginosa strain 2835. The format is functional. A digest of the protocol: as §1
The next assay relates to Proteus mirabilis. The assay is described as follows: Minimum inhibitory concentration against aerobic organism Proteus mirabilis strain 2830. Type of assay: functional. To be noted: Proteus mirabilis; read-out: MIC. A digest of the protocol: as §1
The test system of another assay is Proteus vulgaris. The assay can be described thus: Minimum inhibitory concentration against aerobic organism Proteus vulgaris strain 2829. Type of assay: functional. To be noted: Proteus vulgaris; read-out: MIC. A digest of the protocol: as §1
Assay [20] deals with Staphylococcus aureus. The assay can be described thus: Minimum inhibitory concentration against aerobic organism Staphylococcus aureus strain 2865. The format is functional. A digest of the protocol: as §1
For assay [21], the system named is Enterococcus faecalis. The assay can be described thus: Minimum inhibitory concentration against aerobic organism Streptococcus faecalis strain 2864. Type of assay: functional. A digest of the protocol: as §1
Assay [22] concerns Salmonella. The assay is described as follows: Minimum inhibitory concentration against aerobic organism Salmonella strain 3860.
Assay [23] deals with Klebsiella aerogenes. The assay is described as follows: Minimum inhibitory concentration against aerobic organism Enterobacter aerogenes strain 2906. Type of assay: functional. Conditions: Klebsiella aerogenes; read-out: MIC. A digest of the protocol:
as §1

In assay [24] the test system is Serratia marcescens. The assay can be described thus: Minimum inhibitory concentration against aerobic organism Serratia marcescens strain 2852. Type of assay: functional. To be noted: Serratia marcescens; read-out: MIC. A digest of the protocol: as §1
In assay [25] the test system is Morganella morganii. The assay can be described thus: Minimum inhibitory concentration against aerobic organism Morganella morganii strain 2833.
Assay [26] in a line: Minimum inhibitory concentration against aerobic organism Salmonella schottmuelleri 2837. Type of assay: functional. A digest of the protocol:
as §1

The mark [27] stands for this setting: Streptococcus pyogenes, read-out: MIC.

≈ marks a conversion by molar mass, not a printed value.

Turning to `C[n+]1ccc(NC2C(=O)N3C2SC(C)(C)[C@@H]3C(=O)[O-])cc1` (stereo not given in full), the MIC with Escherichia coli was 50 µg/mL (≈ 163 µM); with Enterobacter cloacae [1] it was > 100 µg/mL; with Klebsiella pneumoniae [2], 100 µg/mL (≈ 325 µM); in assay [3] it was 0.78 µg/mL (≈ 2.54 µM); in the assay on Streptococcus pyogenes [4] (setting [27]) it was 1.56 µg/mL (≈ 5.08 µM); in the assay with Staphylococcus aureus [5], > 100 µg/mL. For the same molecule, the MIC in the assay on Shigella is 12.5 µg/mL (≈ 40.7 µM); in the assay on Enterococcus faecalis [6] it was > 100 µg/mL.

For the molecule `CC(O)[C@H]1C(=O)N2C(C(=O)[O-])=C(SCCNc3cccc[n+]3C)C[C@H]12` (stereo not given in full), the zone diameter with Salmonella [7] came to 27.5 mm; in the assay on Klebsiella, 26 mm; with Serratia marcescens [8], 26 mm; in the assay on Staphylococcus aureus [9] it was 42.5 mm; in the assay on Pseudomonas aeruginosa [10], 17.5 mm; in the assay on Streptococcus pyogenes [11], 37 mm. Also, the zone diameter in the assay on Morganella morganii [12] is 27 mm.

In the case of `CC(O)[C@H]1C(=O)N2C(C(=O)[O-])=C(SCCNc3cc[n+](C)cc3)C[C@H]12` (stereo not given in full), the zone diameter with Salmonella [7] worked out at 28 mm; in the assay with Klebsiella it was 27 mm; in the assay with Serratia marcescens [8] it was 26.5 mm; with Staphylococcus aureus [9] it was 42 mm; in the assay on Pseudomonas aeruginosa [10], 24.5 mm; in the assay with Streptococcus pyogenes [11], 37.5 mm. In the assay with Morganella morganii [12], the zone diameter stood at 26 mm.

Take `C[C@@H](O)[C@H]1C(=O)N2C(C(=O)O)=C(SCCNC=N)C[C@H]12` [IMIPENEM ANHYDROUS]: the zone diameter with Salmonella [7] amounted to 29.5 mm; with Klebsiella, 26.5 mm; in the assay on Serratia marcescens [8] it was 24.5 mm; with Staphylococcus aureus [13], 42 mm; with Pseudomonas aeruginosa [10] it was 31 mm; in the assay on Streptococcus pyogenes [11], 43 mm. This molecule also showed a zone diameter in the assay with Morganella morganii [12] of 27 mm.

Take `CC1(C)S[C@@H]2[C@H](NC(=O)[C@H](N)c3ccccc3)C(=O)N2[C@H]1C(=O)O` [AMPICILLIN]: the MIC was > 100 µg/mL with Escherichia coli; > 100 µg/mL in the assay with Enterobacter cloacae [14]; 50 µg/mL (≈ 143 µM) in the assay on Klebsiella pneumoniae [2]; 1.56 µg/mL (≈ 4.46 µM) in [3]; < 0.09 µg/mL with Streptococcus pyogenes [4]; 25 µg/mL (≈ 71.5 µM) in the assay on Staphylococcus aureus [5]. The MIC in the assay on Enterococcus faecalis [15] and in the assay with Shigella sp. was 6.25 µg/mL (≈ 17.9 µM) in each case.

Take `CC(=O)NCCSC1=C(C(=O)O)N2C(=O)[C@H](C(C)O)[C@H]2C1` (stereo not given in full): the zone diameter in the assay with Salmonella [7] turned out to be 30.5 mm; with Klebsiella, 28 mm; with Serratia marcescens [8], 28 mm; in the assay with Staphylococcus aureus [13], 39 mm; in the assay on Pseudomonas aeruginosa [10] it was 10 mm; in the assay with Streptococcus pyogenes [11], 37 mm. Also, the zone diameter in the assay on Morganella morganii [12] was determined as 28.5 mm.

`Cc1nnc(SCC2=C(C(=O)[O-])N3C(=O)[C@@H](Nc4cc[n+](Cc5ccccc5)cc4)[C@H]3SC2)s1`: the MIC in the assay on Escherichia coli is < 0.06 µg/mL; in the assay with Klebsiella aerogenes [16], 16 µg/mL (≈ 31.3 µM); in the assay with Enterobacter cloacae [1] it was 0.125 µg/mL (≈ 0.244 µM); against Klebsiella pneumoniae [17] it was 16 µg/mL (≈ 31.3 µM); with Morganella morganii [18], 128 µg/mL (≈ 250 µM); against Pseudomonas aeruginosa [19], > 128 µg/mL. The MIC was determined as 128 µg/mL (≈ 250 µM) with Proteus mirabilis; 0.25 µg/mL (≈ 0.489 µM) in the assay with Proteus vulgaris; 0.25 µg/mL (≈ 0.489 µM) with Staphylococcus aureus [20]; 2 µg/mL (≈ 3.91 µM) in the assay on Staphylococcus aureus [5]; 64 µg/mL (≈ 125 µM) in the assay on Enterococcus faecalis [21]; 0.125 µg/mL (≈ 0.244 µM) against Salmonella [22].

Consider `CCOC(=O)C[n+]1ccc(N[C@@H]2C(=O)N3C(C(=O)[O-])=C(CSc4nnnn4C)CS[C@H]23)cc1`, for which the MIC is 2 µg/mL (≈ 4.07 µM) in the assay with Escherichia coli; 32 µg/mL (≈ 65.1 µM) in the assay with Klebsiella aerogenes [23]; 16 µg/mL (≈ 32.5 µM) with Enterobacter cloacae [1]; 4 µg/mL (≈ 8.14 µM) with Klebsiella pneumoniae [2]; > 128 µg/mL against Pseudomonas aeruginosa [19]; 128 µg/mL (≈ 260 µM) in the assay with Proteus mirabilis. Also, the MIC was < 0.5 µg/mL in the assay with Proteus vulgaris; 2 µg/mL (≈ 4.07 µM) in [3]; > 128 µg/mL in the assay with Serratia marcescens [24]; < 0.5 µg/mL with Streptococcus pyogenes [4] (setting [27]); 16 µg/mL (≈ 32.5 µM) in the assay on Staphylococcus aureus [5]; > 128 µg/mL in the assay on Enterococcus faecalis [21]. The MIC was < 0.5 µg/mL in the assay with Shigella and > 128 µg/mL in the assay with Morganella morganii [25].

Consider `CC1(C)S[C@@H]2[C@H](NC(=O)Cc3ccccc3)C(=O)N2[C@H]1C(=O)O` [PENICILLIN G], for which the MIC is > 100 µg/mL in the assay with Escherichia coli; > 100 µg/mL against Enterobacter cloacae [14]; 25 µg/mL (≈ 74.8 µM) with Klebsiella pneumoniae [2]; 3.12 µg/mL (≈ 9.33 µM) in assay [26]; < 0.39 µg/mL with Streptococcus pyogenes [4] (setting [27]); 12.5 µg/mL (≈ 37.4 µM) with Staphylococcus aureus [5]. Also, the MIC stood at 1.56 µg/mL (≈ 4.67 µM) against Enterococcus faecalis [15] and 6.25 µg/mL (≈ 18.7 µM) in the assay with Shigella sp..

On to `CC(O)[C@H]1C(=O)N2C(C(=O)[O-])=C(SCCNc3cc[n+](Cc4ccccc4)cc3)C[C@H]12` (stereo not given in full), for which the zone diameter in the assay on Salmonella [7] stood at 26 mm; in the assay with Klebsiella, 24 mm; in the assay with Serratia marcescens [8], 25 mm; in the assay with Staphylococcus aureus [13] it was 36 mm; in the assay on Pseudomonas aeruginosa [10], 11.2 mm; in the assay on Streptococcus pyogenes [11] it was 35.2 mm. This molecule showed a zone diameter in the assay on Morganella morganii [12] of 26.5 mm.
